L major viab – reduces viability of Leishmania major promastigotes; 200,000 compounds, 9% hits; resazurin fluorescence viability; inhibition, % at 10 µM; in the data active = inhibition above about 50%;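 also: promastigotes grown with compound for 44 hours at 28 °C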
XBP1 UPR activ – adaptive UPR (XBP1) activation; activation, % at 20 µM; 330,000 compounds, 0.33% hits; CHO-XBP1 luciferase reporter, IRE1-XBP1 UPR activation, luminescence; percent of tunicamycin response, DMSO as zero; AID 463104;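 active = versus positive control, 20 µM dose yields 30% or more activation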
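Material – CHO cell line with stable XBP1 luciferase reporter · Buffer or medium – F12 plus 10% FBS · Compound – single point, 20 µM final compound, 1% DMSO · Schedule – 16-18 h cell attachment at 37 °C, then 6 h compound exposure · Signal – Steady-Glo luminescence read · Benchmarks – high control tunicamycin 10 µg/mL final, low control DMSO vehicle only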
CHOP UPR activ – activators of apoptotic arm of unfolded protein response (CHOP); CHO-CHOP luciferase reporter, UPR activation, luminescence; percent of tunicamycin response over DMSO baseline; activation, % at 10 µM; 330,000 compounds, 0.34% hits; AID 449763;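 active = at 10 µM dose, activation of 40% or more, normalized to positive control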
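Evaluation: % reporter activation, DMSO baseline versus tunicamycin full activation; System: CHO-CHOP luciferase reporter cell line; Input: 500 cells/well; Incubation: 6 h compound treatment, 37 °C; Measured by: Steady-Glo luciferase luminescence; Dosing: one dose, 10 µM in 0.5% DMSO; Buffer or medium: F12 medium, 10% FBS; Benchmarks: positive tunicamycin 10 µg/mL, negative DMSO alone.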
T cruzi repl – T. cruzi replication inhibition; T. cruzi beta-gal in NIH3T3, luminescence, 90 h; inhibition, % (no concentration beside the values); 300,000 compounds, 1.4% hits; AID 1885;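 active = mean inhibition across valid replicates above about 55%, limit read from the data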;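 also: signal also drops with host cell toxicity which is not excluded here; higher percent means less beta-gal luminescence so fewer parasites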
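System: NIH/3T3 fibroblasts plus reporter T. cruzi. Medium: DMEM plus 2% FBS. Probe or stimulus: 5000 reporter trypomastigotes per well. Compound: single 50 nL compound addition per well in DMSO. Incubation: co-culture of at least 90 h after 3 h attachment. Detection: GalScreen β-gal luminescence, detergent lysis, 60 min. Evaluation: parasite load inhibition, %.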
CHOP inh – blocks CHOP induction under ER stress; 220,000 compounds, 3.8% hits; inhibition, % at 10 µM; CHO-K1 CHOP-promoter luciferase, tunicamycin-induced, 15-18 h; AID 2732;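 active = compounds that reduced the stress-induced luciferase reporter signal by more than about 70% of percent inhibition, limit read from the data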
Dynein transport – blocks dynein driven cargo transport along microtubules | 220,000 compounds, 0.47% hits | z-score, hits read low | 3617.4 mouse cells, GR-EGFP nuclear translocation imaging; test concentration mostly 20 µM; stimulated with dexamethasone, 1 µM; hits give low values;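 active = plate z-score of nuclear minus cytoplasmic receptor signal below a set negative limit, without overly bright fluorescence or cell loss, cut at about -3.5 in these data, passing the limit was not always enough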;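 also: z-score of nuclear minus cytoplasmic ring GR-EGFP intensity difference per well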
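Buffer or medium: tet-free, stripped-serum medium; reagent: dexamethasone at 1.0 µM final, 30 min; incubation: 48 h induction, 1 h compound, 30 min dex at 37 °C; measured by: formaldehyde fixation, Hoechst nuclear stain, 10x automated fluorescence imaging; read-out: nuclear-to-cytoplasmic GR-EGFP distribution per well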
A number is an active result; . = inactive; / = no result shown. This is one part of a sample in which hits are shown more often than they occur.

SMILES | L major viab | XBP1 UPR activ | CHOP UPR activ | T cruzi repl | CHOP inh | Dynein transport
CCc1ccc2nc(N=C(N)N)nc(C)c2c1 | 96 | . | . | . | . | .
COc1cccc(/C=N/Nc2ncnc(Cl)c2N)c1O | 100 | . | . | . | . | .
OC(COCCOc1ccc(Br)cc1)CN1CCN(Cc2ccccc2)CC1 (configuration not stated) | 85 | . | . | . | . | .
O=C(NC1CCN(Cc2ccccc2)CC1)c1ccc(Cn2c(=S)[nH]c3ccc(N4CCOCC4)cc3c2=O)cc1 | . | . | . | 60.3 | . | .
O=C(C1CCC(CNS(=O)(=O)c2cccc3nsnc23)CC1)N1CC=C(c2ccccc2)CC1 (configuration not stated) | . | . | . | . | 72 | .
Cc1cc(F)ccc1NC(=O)CCc1ccc(S(=O)(=O)N2CCOCC2)cc1 | / | . | . | / | / | /
Cn1cc(CNC(=O)C2CCCCC2)cn1 | . | . | . | . | . | .
CN1CCN(CC(O)Cn2c3ccccc3c3ccccc32)CC1 (configuration not stated) | / | . | . | . | / | /
Cc1cc(NCCCn2ccnc2)n2ncc(-c3ccc(Cl)cc3)c2n1 | 99.9 | . | . | . | / | .
CCC(C)c1ccccc1OCCCNC1CCCC1 (configuration not stated) | / | . | . | . | / | /
CC1CCCC(NC(=S)Nc2cccc(S(=O)(=O)N(C)C)c2)C1C (configuration not stated) | . | . | . | . | . | .
CC1CCCCN1CC(=O)Nc1ccc2c(c1)OCO2 (configuration not stated) | / | . | . | / | / | /
O=C(N/N=C/c1ccc(Cl)cc1)c1n[nH]c2c1CCCC2 | / | . | . | . | . | .
CC(CSc1nc2ccccc2s1)Cn1c(N2CCCC2)nc2c1c(=O)[nH]c(=O)n2C (configuration not stated) | 52 | . | . | . | . | .
CCOc1cc(CNC(C)C)c(Cl)cc1OCC(=O)NCCc1ccccc1 | 99 | . | . | . | . | .
CN1C(=O)CC(C(=O)Nc2ccccc2F)SC1=Nc1ccc2c(c1)OCO2 (configuration not stated) | . | . | . | . | . | .
O=C(C[n+]1cc(-c2ccccc2)n2c1CCCCC2)c1ccc(Br)cc1 | 99 | . | . | . | . | .
COc1cccc(CNC(=O)CCNS(=O)(=O)c2ccc(C)cc2)c1 | / | . | . | . | / | /
CC(=O)N(C(C)=O)n1c(/C=C/c2cccc([N+](=O)[O-])c2)nc2ccccc2c1=O | . | . | . | . | 92.8 | .
COc1cccc(-c2nnc(Nc3nc4c(F)cccc4s3)o2)c1 | . | . | . | . | . | .
COc1ccc2[nH]c3c(NCCC4=CCCCC4)ncnc3c2c1 | 100 | / | / | 87 | 72 | .
COc1cccc(NC(=O)CN2C(=O)COc3ccc(S(=O)(=O)N4CCC(C)CC4)cc32)c1 | / | . | . | . | / | /
O=C(CCCCCn1c(=S)[nH]c2ccc(N3CCOCC3)cc2c1=O)NC1CCN(Cc2ccccc2)CC1 | . | . | . | 64.5 | . | .
CCCC(=O)NC(c1ccc(OC)c(OC)c1)c1c(O)ccc2ccccc12 (configuration not stated) | 100 | . | . | . | . | .
CN(C)C(CNC(=O)c1ccc2c(=O)n(-c3ccccc3F)c(=S)[nH]c2c1)Cc1ccccc1 (configuration not stated) | . | . | . | . | . | .
SMILES | L major viab | XBP1 UPR activ | CHOP UPR activ | T cruzi repl | CHOP inh | Dynein transport
O=C(NCCOc1ccccc1)c1ccc2c(c1)S(=O)(=O)c1cc(Cl)ccc1C2=O | / | . | . | / | / | /
CCn1cc(C(=O)NCCC(=O)NCCCO)c(=O)c2cc3c(cc21)OCO3 | / | . | . | . | / | /
O=[N+]([O-])c1ccc(-c2cnc(SCc3ccccc3Cl)[nH]2)cc1 | . | . | . | . | . | .
c1ccc(N(c2ccccc2)c2nc(N3CCCC3)nc(-n3ccnc3)n2)cc1 | 98 | . | . | 57 | . | .
Clc1cccc(OCCn2cncn2)c1Cl | . | . | . | / | . | .
Cc1sc2ncn(CC(=O)NCC(=O)N3CCN(c4ccc(F)cc4)CC3)c(=O)c2c1C | / | . | . | . | / | /

High-throughput results (PubChem)
